Screens: PubChem BioAssay, several laboratories
This excerpt belongs to a sample that is enriched for hits.
G6PDH CS: inhibits Leuconostoc G6PDH, flagging false hits in G6PDH-based assays. Purified L. mesenteroides G6PDH, diaphorase/resazurin coupled fluorescence, 45 min. 200,000 compounds, 0.12% hits. inhibition, % at 5 µM
PfG6PD inh: PfG6PD (Plasmodium falciparum) enzyme inhibition. PfGluPho enzyme, NADPH resazurin-diaphorase fluorescence. AID 504690. 350,000 compounds, 0.78% hits. inhibition, % at 20 µM;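 active = inhibition reaching at least a set limit at 20 µM in the primary screen, cut at about 59% in these data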;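 also: 0% = DMSO wells with substrate and 100% = DMSO wells lacking glucose-6-phosphate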
DTT redox prof: compounds producing H2O2 with reducing agent – biochemical, NIH compound library profiling, artefact control for MLSCN library redox annotation, primary screen. DTT-dependent redox cycling H2O2, phenol red/HRP absorbance; 100% = 100 µM peroxide control, 0% = buffer. activation, % at 10 µM. 200,000 compounds, 0.03% hits;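 active = activation of at least 50% relative to the plate's high and low controls in the primary single-dose screen; inactive = activation below 50%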;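 also: compound incubated with DTT at 0.8 mM final as the reducing agent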
Diaph inh CS: inhibits diaphorase or chemically oxidizes, flagging diaphorase assay artifacts. diaphorase resazurin-to-resorufin fluorescence, NADH, 16 min; bacterial (C. kluyveri) enzyme, not human. inhibition, % at 20 µM. 190,000 compounds, 0.69% hits. AID 1217;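 active = primary screen inhibition at 20 µM above a set limit, cut at about 50% in these data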;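 also: plate controls were DMSO with full reaction for no effect and wells lacking NADH for full effect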
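Assay system: diaphorase enzyme from Clostridium kluyveri; Input: enzyme working solution with 0.14 U/mL diaphorase; Timing: 16 min at room temperature; Technique: resorufin fluorescence, excitation 544 nm, emission 590 nm; Benchmarks: positive control minus NADH, DMSO neutral control.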
Diaph act CS: diaphorase activation or chemical reduction counter-screen. AID 1229. 190,000 compounds, 0.005% hits. activation factor at 20 µM. Diaphorase/resazurin coupled assay, resorufin fluorescence, 16 min; hits give high values; 1 = vehicle wells, 0 = NADH-free wells;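 active = diaphorase activity raised at least twofold by the compound at 20 µM; inactive = activation factor below 2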
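Assay system: Purified diaphorase enzyme from Clostridium kluyveri | Amount: Enzyme 0.07 U/mL final | Dosing: Compound 20 µM once, DMSO 1% | Timing: 16 min reaction at room temperature | Detection: Fluorescence, excitation 544 nm and emission 590 nm | Evaluation: Higher resorufin formation from activation or reduction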
Lmaj promast: inhibitors of Leishmania major promastigote growth; inhibition, % at 10 µM; Leishmania major promastigotes, resazurin fluorescence viability; 200,000 compounds, 9% hits; AID 1063;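 also: promastigotes grown with compound for 44 hours at 28 °C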
* hit, by the source's call. Rule as the data show it, unless noted: active = inhibition above about 50%; inactive = the rest.

Results for CCC(=O)N1CCN(c2ccc(NC(=S)NC(=O)COc3ccccc3)cc2)CC1 ?
G6PDH CS: 9; PfG6PD inh: -1; DTT redox prof: -1; Diaph inh CS: 64*; Diaph act CS: 0.4; Lmaj promast: -4

What do the screens show for `CC(=NNC(=S)Nc1ccccc1)c1ccccn1`?
PfG6PD inh: 32

How did COc1ccc(C(O)P(=O)(OCC(C)C)OCC(C)C)c(OC)c1 (stereo not drawn) do in these assays?
G6PDH CS: 10; PfG6PD inh: -2; DTT redox prof: -1; Diaph inh CS: 4; Diaph act CS: 1; Lmaj promast: 65*

What do the screens show for `COc1cc(C)ccc1OCCOCCN(C)Cc1ccccc1`?
G6PDH CS: -3; PfG6PD inh: -3; DTT redox prof: 0; Diaph inh CS: 11; Diaph act CS: 0.9; Lmaj promast: 91*

What do the screens show for `CCCCOc1ccccc1C1C(C(=O)OC)=C(C)N(C)C(C)=C1C(=O)OC`?
G6PDH CS: 4; PfG6PD inh: -11; DTT redox prof: -1; Diaph inh CS: 9; Diaph act CS: 0.9; Lmaj promast: 88*

How did CCCCN(C)CCCNC(=O)c1ccc(N2CCCC2=O)cc1 do in these assays?
G6PDH CS: 14; PfG6PD inh: -9; DTT redox prof: 0; Diaph inh CS: 6; Diaph act CS: 0.9; Lmaj promast: 51*

Results for CCCOc1ccccc1C1CC(=O)Nc2cc3c(cc21)OCCO3 (stereo not drawn) ?
G6PDH CS: 14; PfG6PD inh: 39; DTT redox prof: -3; Diaph inh CS: 22; Diaph act CS: 0.8; Lmaj promast: 98*

How did COc1ccc(S(=O)(=O)Nc2c(C(=O)O)[nH]c3ccccc23)c(OC)c1 do in these assays?
G6PDH CS: 4; PfG6PD inh: -17; DTT redox prof: -3; Diaph inh CS: 12; Diaph act CS: 0.9; Lmaj promast: -9

Results for Cc1cc(C)nc(/N=C(\N)Nc2ccc(OCc3ccccc3)cc2)n1 ?
G6PDH CS: 6; PfG6PD inh: 3; DTT redox prof: -1; Diaph inh CS: 3; Diaph act CS: 1; Lmaj promast: 100*

How did Cc1cc2c(cc1C)C(c1ccccc1Br)CC(=O)N2 (stereo not drawn) do in these assays?
G6PDH CS: 9; PfG6PD inh: 1; DTT redox prof: 0; Diaph inh CS: 2; Diaph act CS: 1; Lmaj promast: 99*

What do the screens show for `COc1ccc(C=NNC(=S)NN=Cc2ccc(OC)c(OC)c2)cc1OC`?
PfG6PD inh: 29

Results for CC(O)[C@H]1CNC(=O)C(=O)N1CCCCC1CCCCC1 (stereo partly drawn) ?
PfG6PD inh: -2

What do the screens show for `CC1(C)OC2COC(c3[nH]nc4c(=O)[nH]c(=O)[nH]c34)C2O1` (stereo not drawn)?
PfG6PD inh: 0

What do the screens show for `COc1ccccc1N(C)S(=O)(=O)c1ccc(C(=O)NCc2ccc3c(c2)OCO3)cc1`?
G6PDH CS: 3; PfG6PD inh: -11; DTT redox prof: 0; Diaph inh CS: 10; Diaph act CS: 0.9; Lmaj promast: 99*

How did CCN(Cc1ccncc1)Cc1c(O)ccc2ccccc12 do in these assays?
G6PDH CS: 28; PfG6PD inh: 1; DTT redox prof: 0; Diaph inh CS: 64*; Diaph act CS: 0.4; Lmaj promast: 1

What do the screens show for `Cc1ccc(C)c(NC(=S)NCCSc2ccc(Cl)cc2)c1`?
G6PDH CS: 4; PfG6PD inh: 0; DTT redox prof: 0; Diaph inh CS: 26; Diaph act CS: 0.7; Lmaj promast: 16

What do the screens show for `CCN1CCN(Cc2ccc(NC(=O)c3ccc(C)c(NC(=O)c4ccno4)c3)cc2C(F)(F)F)CC1`?
PfG6PD inh: 18

What do the screens show for `O=C(CSc1n[nH]c(-c2ccccc2)n1)c1ccc(O)c(O)c1`?
G6PDH CS: 12; PfG6PD inh: 30; DTT redox prof: -3; Diaph inh CS: 71*; Diaph act CS: 0.3; Lmaj promast: 20

Results for O=C(CSc1nc(-c2cccs2)cc(C(F)(F)F)n1)Nc1cc(OCC(F)(F)C(F)F)cc([N+](=O)[O-])c1 ?
G6PDH CS: -20; PfG6PD inh: -13; DTT redox prof: 0; Diaph inh CS: 11; Diaph act CS: 0.9; Lmaj promast: 84*

What do the screens show for `NC(=O)c1ccc(NC(=O)CSC2=Nc3ccccc3C3CC=NN23)cc1` (stereo not drawn)?
G6PDH CS: -2; PfG6PD inh: -10; DTT redox prof: 0; Diaph inh CS: 6; Diaph act CS: 0.9; Lmaj promast: 17

Results for COc1ccc(-c2csc(/C(C#N)=C\c3ccc(O)c([N+](=O)[O-])c3)n2)cc1OC ?
PfG6PD inh: -25

How did O=[N+]([O-])c1ccccc1OCCOCCOc1cccc2cccnc12 do in these assays?
G6PDH CS: -1; PfG6PD inh: 3; DTT redox prof: 0; Diaph inh CS: 19; Diaph act CS: 0.8; Lmaj promast: -2

What do the screens show for `O=C(CN1CCCCCC1)N/N=C/c1ccc(Cl)c(Cl)c1`?
G6PDH CS: 18; PfG6PD inh: 8; DTT redox prof: -1; Diaph inh CS: 10; Diaph act CS: 0.9; Lmaj promast: 88*

Results for O=C(c1ccccc1)c1cc(F)c(N2CCOCC2)cc1Cl ?
G6PDH CS: 1; PfG6PD inh: -16; DTT redox prof: 0; Diaph inh CS: 14; Diaph act CS: 0.9; Lmaj promast: -2

How did CCOc1ccccc1NC(=O)C(=O)NCCC1=CCCCC1 do in these assays?
G6PDH CS: 2; PfG6PD inh: 6; DTT redox prof: -1; Diaph inh CS: 7; Diaph act CS: 0.9; Lmaj promast: -5

Results for Cc1ccc(NC(=S)NCC(C)CSc2ccc(Cl)cc2)cc1 (stereo not drawn) ?
G6PDH CS: 2; PfG6PD inh: -1; DTT redox prof: 0; Diaph inh CS: 8; Diaph act CS: 0.9; Lmaj promast: 59*

What do the screens show for `COC(=O)/C=C1/N/C(=N\c2nc(C)cc(C)n2)N(c2ccc(Cl)cc2)C1=O`?
G6PDH CS: 8; PfG6PD inh: -14; DTT redox prof: 0; Diaph inh CS: 4; Diaph act CS: 1; Lmaj promast: 50*

Results for COc1ccc(C(=O)Nc2c3c(nn2-c2cccc(Cl)c2)CS(=O)C3)cc1 (stereo not drawn) ?
G6PDH CS: 4; PfG6PD inh: 3; DTT redox prof: 2; Diaph inh CS: 7; Diaph act CS: 0.9; Lmaj promast: 98*
